≈ marks a conversion by molar mass, not a printed value.

In series [1] the target is T1, Glycogen synthase kinase-3 beta (Homo sapiens, UniProt P49841). Kind of series: Inhibition of human recombinant GSK3-beta after 1 hr by KinaseGlo luciferase assay.
Target sequence in this assay (P49841 whole entry): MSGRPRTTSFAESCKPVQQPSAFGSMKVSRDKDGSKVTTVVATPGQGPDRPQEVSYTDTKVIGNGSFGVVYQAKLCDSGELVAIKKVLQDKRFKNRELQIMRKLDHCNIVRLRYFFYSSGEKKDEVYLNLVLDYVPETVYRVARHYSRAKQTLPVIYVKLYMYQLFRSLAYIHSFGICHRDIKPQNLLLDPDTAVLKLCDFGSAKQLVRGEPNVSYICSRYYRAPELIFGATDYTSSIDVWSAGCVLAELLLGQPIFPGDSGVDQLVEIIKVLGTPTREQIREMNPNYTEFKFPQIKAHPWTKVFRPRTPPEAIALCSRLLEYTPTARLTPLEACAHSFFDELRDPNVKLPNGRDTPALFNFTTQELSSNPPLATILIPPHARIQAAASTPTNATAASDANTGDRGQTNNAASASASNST
The target of series [2] is T1, Glycogen synthase kinase-3 beta. As to the kind of experiment: Inhibition of GSK3-beta in human HepG2 cells assessed as incorporation of [3H]glucose into glycogen after 3 hrs by liquid scintillation counting. The series is classed as cell-based.
Target sequence in this assay (P49841 whole entry): as above
Series [3] shares this target. As to the kind of experiment: Inhibition of GSK3-beta in human HepG2 cells assessed as incorporation of [3H]glucose into glycogen at 30 uM after 3 hrs by liquid scintillation counting relative to CHIR99021. The series is classed as cell-based. A digest of the protocol:
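Hep G2 cells seeded at 1 × 10^5 per well and cultured 3 days, then serum-starved 3 h in low-glucose DMEM. Compound added at varying concentrations with […] D-[2-3H]glucose (0.3% DMSO final) for 3 h at 37 °C. Cells lysed in KOH, glycogen ethanol-precipitated, and [3H] incorporation counted by scintillation. Efficacy is % of reference at 30 µM; n = 3.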
Target sequence in this assay (P49841 whole entry, looked up): as the sequence (P49841 whole entry) above

The next series has as its system Escherichia coli. As to the kind of experiment: Antibacterial activity against Escherichia coli after 18 hrs by microdilution method. The series is classed as organism-based.
In the next series the test system is Staphylococcus aureus. Kind of series: Antibacterial activity against Staphylococcus aureus after 18 hrs by microdilution method. In kind it is organism-based. To be noted: in vitro.
Series [4] deals with Mus musculus. Kind of series: Antidiabetic activity in fasted ICR mouse assessed as inhibition of plasma glucose concentration at 300 mg/kg, po administered 30 mins prior to glucose-challenge by oral glucose tolerance test. In kind it is functional. The method, boiled down: (§1)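 7-week-old ICR mice fasted 15–17 h, dosed orally with compound suspended in 0.3% CMC-Na or with vehicle. Glucose 5 g/kg given orally 30 min later. Tail-vein blood sampled before dosing and at 0, 0.5, 1 and 2 h after the glucose load; plasma glucose measured by glucose C II-test. The summed 0.5 + 1 h glucose values are expressed as % decrease versus vehicle.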

Series [5] is described as follows: AUC (0 to 25 hrs) in ICR mouse plasma at 300 mg/kg, po. In kind it is ADME, organism-based. Also noted: time < 25 hr, dose 300 mg/kg, route oral.
Series [6] in a line: Ratio of drug uptake in ICR mouse liver to ICR mouse plasma at 300 mg/kg, po at 4 hrs. In kind it is ADME, organism-based. More on the design: dose 300 mg/kg, route oral. The method, boiled down:
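Liver and plasma concentrations measured 4 h after an oral 300 mg/kg dose in ICR mice; ratio given as liver/plasma; means, n = 5–6.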

Series [7] is described as follows: AUC in ICR mouse liver at 300 mg/kg, po. The series is classed as ADME, organism-based. More on the design: dose 300 mg/kg, route oral. The method, boiled down: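 ICR mice dosed orally at 300 mg/kg. Liver AUC was calculated from the plasma AUC and the liver-to-plasma concentration ratio at 4 h post-dose. Means, n = 5–6.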
Series [8] has as its system Mus musculus. As to the kind of experiment: Ratio of AUC (0 to 25 hrs) in ICR mouse plasma to AUC in ICR mouse liver at 300 mg/kg, po. In kind it is ADME, organism-based. More on the design: dose 300 mg/kg, route oral. To be noted: in vivo.
The test system of series [9] is Mus musculus. As to the kind of experiment: Antidiabetic activity in fasted ICR mouse assessed as inhibition of plasma glucose concentration at 50 mg/kg, po administered 30 mins prior to glucose-challenge by oral glucose tolerance test. In kind it is functional. The method, boiled down: as §1
Series [10] deals with Mus musculus. Kind of series: Antidiabetic activity in fasted ICR mouse assessed as inhibition of plasma glucose concentration at 100 mg/kg, po administered 30 mins prior to glucose-challenge by oral glucose tolerance test. The series is classed as functional. A digest of the protocol:
as §1

Series [11] concerns Mus musculus. Kind of series: Antidiabetic activity in fasted ICR mouse assessed as inhibition of plasma glucose concentration at 150 mg/kg, po administered 30 mins prior to glucose-challenge by oral glucose tolerance test. The series is classed as functional. A digest of the protocol: as §1
Series [12] has as its system Mus musculus. As to the kind of experiment: Antidiabetic activity in po dosed fasted ICR mouse assessed as inhibition of plasma glucose concentration administered 30 mins prior to glucose-challenge by oral glucose tolerance test. The series is classed as functional, organism-based. The method, boiled down:
as §1

Turning to `Nc1c(F)c(NCCNc2ccccn2)c2c3c1c(=O)c(C(=O)O)cn3C1(CCCC1)CCO2`, the IC50 in series [1] was 250 nM. In series [2], the EC50 was 13000 nM. For the same compound, in series [3], the Efficacy was 85%. For the same compound, the MIC against Escherichia coli and with Staphylococcus aureus was over 34 µM each time.

As to `CC1CC2(CCC2)n2cc(C(=O)O)c(=O)c3c(N)c(F)c(NCCNc4ccccn4)c(c32)O1` (configuration not stated), the IC50 in series [1] was determined as 250 nM. Further, in [2], the EC50 turned out to be 2100 nM. For the same compound, in [3], the Efficacy is 94%. Also, the MIC in the series with Escherichia coli and against Staphylococcus aureus was over 34 µM each time.

For `Cc1cnc(-c2cnc(NCCNc3ccc(C#N)cn3)nc2-c2ccc(Cl)cc2Cl)[nH]1` [LADUVIGLUSIB], the Efficacy in series [3] was found to be 100%. Also, the inhibition in vivo at 300 mg/kg with Mus musculus [4] worked out at 38%.

`Cc1c[nH]c(-c2cnc(NCCNc3ccc(C#N)cn3)nc2-c2ccc(Cl)cc2Cl)n1` [LADUVIGLUSIB]: the AUC(0-t) at 25 h in [5] was found to be 210 µM·h. In [6], the Kp at 4 h amounted to 3.8. For the same compound, the AUC in [7] was 820 µM·h.

Regarding `Nc1c(F)c(NCCNc2ccccn2)c2c3c1c(=O)c(C(=O)O)cn3C1(CCO2)CC1`, in series [1], the IC50 stood at 37 nM. In series [3], the Efficacy came out at 42%. In addition, the MIC is 9 µM (≈ 3.96 µg/mL) with Escherichia coli and 5 µM (≈ 2.2 µg/mL) against Staphylococcus aureus.

`CC1COc2c(NCCNc3ccccn3)c(F)c(N)c3c(=O)c(C(=O)O)cn(c23)C12CCC2` (configuration not stated): the IC50 in series [1] is 10 nM. Moreover, in series [2], the EC50 amounted to 1400 nM. The Efficacy in series [3] worked out at 48%. Further, the MIC with Escherichia coli and in the series with Staphylococcus aureus was over 34 µM throughout. This compound also registered an AUC(0-t) at 25 h in series [5] of 6.8 µM·h. The Kp at 4 h in series [6] came to 32. In series [7], the AUC came to 217 µM·h. Also, the inhibition in vivo at 300 mg/kg in the series with Mus musculus [4] came to 13%.

As for `Nc1c(F)c(NCCNc2ccccn2)c2c3c1c(=O)c(C(=O)O)cn3C1(CCC1)CCN2`, in series [1], the IC50 is 550 nM. Further, in [3], the Efficacy was determined as 12%. Besides, the MIC against Escherichia coli and against Staphylococcus aureus was over 140 µM in each case.

For the compound `Nc1c(F)c(NCCNc2ccccn2)c2c3c1c(=O)c(C(=O)O)cn3C1(CCC1)CCO2`, the IC50 in [1] was determined as 36 nM. The EC50 in series [2] turned out to be 3200 nM. Besides, the Efficacy in series [3] stood at 65%. Also, the MIC is over 34 µM in the series on Escherichia coli and 18 µM (≈ 8.16 µg/mL) in the series with Staphylococcus aureus. In series [5], this compound returned an AUC(0-t) at 25 h of 24 µM·h. The Kp at 4 h in series [6] was determined as 32. This compound showed an area under the curve (AUC) in series [7] of 760 µM·h. The “Ratio AUC” value with Mus musculus [8] is given as 32. Also, the inhibition in vivo at 300 mg/kg in the series on Mus musculus [4] came out at 31%. In the series with Mus musculus [9], the inhibition in vivo at 50 mg/kg stood at 20%. The inhibition in vivo at 100 mg/kg in the series with Mus musculus [10] came out at 32%. Also, the inhibition in vivo at 150 mg/kg in the series with Mus musculus [11] came out at 39%. Besides, the inhibition result in the series on Mus musculus [12] is “Dose-dependent effect”.

Consider `Nc1c(F)c(NCCNc2ccccn2)c2c3c1c(=O)c(C(=O)O)cn3C1(CCCC1)CO2`, for which the EC50 in series [2] amounted to 20000 nM.
